The source made the active and inactive calls. The rule behind the calls is not given here.
How the values were obtained:
[1] = molecular target: T1, 3-phosphoinositide-dependent protein kinase 1 (Homo sapiens) (UniProt O15530); assay: Activation of PDK1 using KTFCGTPEYLAPEVRR as substrate and [gamma32P]-ATP/Mg2+ by phosphor imaging analysis relative to control
T1 sequence (whole entry): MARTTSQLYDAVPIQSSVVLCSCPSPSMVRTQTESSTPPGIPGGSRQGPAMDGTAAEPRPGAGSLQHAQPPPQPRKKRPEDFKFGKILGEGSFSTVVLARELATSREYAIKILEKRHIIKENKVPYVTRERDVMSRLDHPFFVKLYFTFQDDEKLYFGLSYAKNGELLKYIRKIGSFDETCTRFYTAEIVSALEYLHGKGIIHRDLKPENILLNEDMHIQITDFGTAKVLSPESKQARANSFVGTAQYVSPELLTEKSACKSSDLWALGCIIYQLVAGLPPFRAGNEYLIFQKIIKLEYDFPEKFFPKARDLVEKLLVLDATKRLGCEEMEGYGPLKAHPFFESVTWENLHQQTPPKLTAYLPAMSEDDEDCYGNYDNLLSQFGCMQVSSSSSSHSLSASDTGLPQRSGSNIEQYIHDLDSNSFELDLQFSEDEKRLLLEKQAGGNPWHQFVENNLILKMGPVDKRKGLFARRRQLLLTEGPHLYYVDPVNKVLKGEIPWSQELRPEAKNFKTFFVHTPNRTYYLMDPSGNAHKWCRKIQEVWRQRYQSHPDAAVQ
In short: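 Radioactive kinase assay with 0.25 μM PDK1 and [γ32P]ATP. Phosphorylated peptide was captured on P81 phosphocellulose paper and detected by phosphorimaging. Activation is expressed relative to DMSO control (=100%). AC50 is the concentration giving half-maximal activation. Values are the mean of at least two independent experiments.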

[2] = molecular target: T2, Protein kinase C zeta type (Homo sapiens) (UniProt Q05513); assay: Activation of PKCzeta at 50 uM relative to control
T2 sequence (whole entry): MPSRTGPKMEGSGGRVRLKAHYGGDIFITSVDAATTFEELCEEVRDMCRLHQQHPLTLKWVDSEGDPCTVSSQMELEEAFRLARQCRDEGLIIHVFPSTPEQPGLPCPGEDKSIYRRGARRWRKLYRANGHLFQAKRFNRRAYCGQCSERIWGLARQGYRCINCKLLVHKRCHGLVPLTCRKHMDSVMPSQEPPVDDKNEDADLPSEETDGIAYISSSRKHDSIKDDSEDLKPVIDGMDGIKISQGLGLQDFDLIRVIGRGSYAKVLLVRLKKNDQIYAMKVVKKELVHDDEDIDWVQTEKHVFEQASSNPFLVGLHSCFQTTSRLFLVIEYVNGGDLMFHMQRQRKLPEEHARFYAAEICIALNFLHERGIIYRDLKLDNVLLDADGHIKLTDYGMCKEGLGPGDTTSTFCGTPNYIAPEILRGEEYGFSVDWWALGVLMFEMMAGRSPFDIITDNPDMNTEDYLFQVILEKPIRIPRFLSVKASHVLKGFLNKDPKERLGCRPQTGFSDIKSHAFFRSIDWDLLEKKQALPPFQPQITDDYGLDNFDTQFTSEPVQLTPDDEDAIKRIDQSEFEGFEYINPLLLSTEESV

[3] = molecular target: T3, Serine/threonine-protein kinase Sgk1 (Homo sapiens) (UniProt O00141); assay: Activation of SGK at 2 uM relative to control
T3 sequence (whole entry): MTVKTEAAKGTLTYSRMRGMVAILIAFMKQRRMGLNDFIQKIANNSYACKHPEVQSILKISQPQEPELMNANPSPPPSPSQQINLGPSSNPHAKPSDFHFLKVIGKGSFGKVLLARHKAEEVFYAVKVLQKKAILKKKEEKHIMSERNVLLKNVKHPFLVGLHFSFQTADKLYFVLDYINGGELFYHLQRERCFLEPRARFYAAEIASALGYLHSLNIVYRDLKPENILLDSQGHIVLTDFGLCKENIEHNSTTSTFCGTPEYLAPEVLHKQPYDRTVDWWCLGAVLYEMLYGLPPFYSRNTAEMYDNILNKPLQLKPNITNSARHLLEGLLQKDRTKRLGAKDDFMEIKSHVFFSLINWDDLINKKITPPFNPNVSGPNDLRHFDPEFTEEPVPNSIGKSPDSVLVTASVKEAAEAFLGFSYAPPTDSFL

[4] = molecular target: Serine/threonine-protein kinase N2 (Homo sapiens) (UniProt Q16513); assay: Activation of PRK2 at 50 uM relative to control
Sequence of Serine/threonine-protein kinase N2 (Homo sapiens) (Q16513 whole entry, looked up): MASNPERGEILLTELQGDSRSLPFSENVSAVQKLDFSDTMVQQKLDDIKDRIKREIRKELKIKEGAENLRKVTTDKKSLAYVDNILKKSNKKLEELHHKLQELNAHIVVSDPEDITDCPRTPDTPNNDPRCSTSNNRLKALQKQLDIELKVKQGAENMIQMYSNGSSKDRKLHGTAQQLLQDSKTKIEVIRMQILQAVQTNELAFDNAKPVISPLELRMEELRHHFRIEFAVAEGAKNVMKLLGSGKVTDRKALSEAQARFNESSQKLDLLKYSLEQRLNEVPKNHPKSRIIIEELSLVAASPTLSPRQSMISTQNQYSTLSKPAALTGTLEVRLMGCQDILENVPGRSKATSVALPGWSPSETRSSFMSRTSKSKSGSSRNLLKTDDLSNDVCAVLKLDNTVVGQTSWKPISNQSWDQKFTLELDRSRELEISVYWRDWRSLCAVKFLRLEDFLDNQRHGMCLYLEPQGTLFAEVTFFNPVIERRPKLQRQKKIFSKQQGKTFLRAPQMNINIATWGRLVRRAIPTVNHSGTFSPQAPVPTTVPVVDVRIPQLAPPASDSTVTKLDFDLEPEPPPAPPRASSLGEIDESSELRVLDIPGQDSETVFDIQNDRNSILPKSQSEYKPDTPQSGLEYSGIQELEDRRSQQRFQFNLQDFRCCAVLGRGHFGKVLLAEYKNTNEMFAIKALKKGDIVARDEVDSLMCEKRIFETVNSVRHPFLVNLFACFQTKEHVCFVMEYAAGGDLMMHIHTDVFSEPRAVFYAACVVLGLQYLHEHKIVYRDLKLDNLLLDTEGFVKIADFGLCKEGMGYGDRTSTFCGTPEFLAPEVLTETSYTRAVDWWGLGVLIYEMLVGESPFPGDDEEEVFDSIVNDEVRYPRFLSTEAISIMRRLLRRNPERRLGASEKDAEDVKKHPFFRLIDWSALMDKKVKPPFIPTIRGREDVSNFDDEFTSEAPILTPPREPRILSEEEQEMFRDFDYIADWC

[5] = molecular target: T2, Protein kinase C zeta type (Homo sapiens); assay: Activation of PKCzeta at 2 uM relative to control
[6] = molecular target: RAC-alpha serine/threonine-protein kinase (Homo sapiens) (UniProt P31749); assay: Activation of PKBalpha at 50 uM relative to control
Sequence of RAC-alpha serine/threonine-protein kinase (Homo sapiens) (P31749 whole entry): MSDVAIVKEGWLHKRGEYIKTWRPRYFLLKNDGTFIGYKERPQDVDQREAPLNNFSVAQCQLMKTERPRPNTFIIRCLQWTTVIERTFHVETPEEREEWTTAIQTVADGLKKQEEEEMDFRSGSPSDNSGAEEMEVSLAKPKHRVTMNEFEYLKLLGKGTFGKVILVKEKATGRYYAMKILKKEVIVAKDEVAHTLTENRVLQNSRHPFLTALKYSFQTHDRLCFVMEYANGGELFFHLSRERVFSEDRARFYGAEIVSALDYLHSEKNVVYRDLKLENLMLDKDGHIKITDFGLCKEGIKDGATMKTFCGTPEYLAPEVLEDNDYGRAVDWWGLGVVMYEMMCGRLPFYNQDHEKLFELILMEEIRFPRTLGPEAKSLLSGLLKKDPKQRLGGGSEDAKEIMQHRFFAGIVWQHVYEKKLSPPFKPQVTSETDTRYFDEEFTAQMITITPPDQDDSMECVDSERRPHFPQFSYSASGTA

[7] = molecular target: Ribosomal protein S6 kinase beta-1 (Homo sapiens) (UniProt P23443); assay: Activation of S6K1 at 2 uM relative to control
Sequence of Ribosomal protein S6 kinase beta-1 (Homo sapiens) (P23443 whole entry, looked up): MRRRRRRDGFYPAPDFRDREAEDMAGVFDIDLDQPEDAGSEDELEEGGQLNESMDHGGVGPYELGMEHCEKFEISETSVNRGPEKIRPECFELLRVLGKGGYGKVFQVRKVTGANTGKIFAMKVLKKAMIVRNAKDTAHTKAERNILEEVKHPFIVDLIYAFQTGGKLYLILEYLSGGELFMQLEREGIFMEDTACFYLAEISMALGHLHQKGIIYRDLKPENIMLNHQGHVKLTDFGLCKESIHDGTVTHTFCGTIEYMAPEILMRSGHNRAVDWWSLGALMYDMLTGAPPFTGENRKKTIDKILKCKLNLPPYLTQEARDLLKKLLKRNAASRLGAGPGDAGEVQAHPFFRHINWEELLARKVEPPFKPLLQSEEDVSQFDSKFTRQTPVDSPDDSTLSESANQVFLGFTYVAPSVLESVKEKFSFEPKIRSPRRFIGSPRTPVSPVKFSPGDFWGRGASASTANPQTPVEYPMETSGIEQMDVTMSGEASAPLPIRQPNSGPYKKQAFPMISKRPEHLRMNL

[8] = molecular target: RAC-alpha serine/threonine-protein kinase (Homo sapiens) (UniProt P31749); assay: Activation of PKBalpha at 2 uM relative to control
[9] = Activation of PKA at 50 uM relative to control
[10] = molecular target: T3, Serine/threonine-protein kinase Sgk1 (Homo sapiens); assay: Activation of SGK at 50 uM relative to control
[11] = molecular target: Ribosomal protein S6 kinase beta-1 (Homo sapiens) (UniProt P23443); assay: Activation of S6K1 at 50 uM relative to control
[12] = molecular target: Serine/threonine-protein kinase N2 (Homo sapiens) (UniProt Q16513); assay: Activation of PRK2 at 2 uM relative to control
[13] = Activation of PKA at 2 uM relative to control
[14] = molecular target: T1, 3-phosphoinositide-dependent protein kinase 1 (Homo sapiens); assay: Increase in thermal stability of PDK1 assessed as concentration required to increase 1.5 degC thermal stability by differential scanning fluorimetry
In short: (§1)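 PDK1 (1 μM) in 10 mM HEPES pH 7.5, 150 mM NaCl, 1 mM DTT and 1/1000 SYPRO Orange, with ligand at 1% final DMSO, was heated from 25–70 °C in 0.3 °C steps. Tm came from a Boltzmann fit, and ΔTm is relative to DMSO control, each point from duplicates. EC50 was fitted from ΔTm versus concentration, along with the concentration giving a 1.5 °C shift.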

[15] = molecular target: T4, 3-phosphoinositide-dependent protein kinase 1 (Homo sapiens, UniProt O15530); assay: Increase in thermal stability of PDK1 by differential scanning fluorimetry; in short: as §1
T4 sequence (O15530 whole entry): T1 sequence (whole entry)

[16] = molecular target: T1, 3-phosphoinositide-dependent protein kinase 1 (Homo sapiens); assay: Increase in thermal stability of PDK1 by differential scanning fluorimetry relative to control; in short: as §1
[17] = Activation of RSK at 2 uM relative to control
L6 = assay: Cellular uptake in rat L6 cells at 20 uM up to 100 mins by mass spectroscopy analysis; format: ADME, cell-based; conditions: l6, 100 min
[18] = Activation of RSK at 50 uM relative to control
[19] = Activation of MSK at 50 uM relative to control
[20] = Activation of MSK at 2 uM relative to control
[21] = molecular target: T4, 3-phosphoinositide-dependent protein kinase 1; assay: Binding affinity to PDK1

## O=C(C[C@@H](c1ccccc1)C(C(=O)O)C(=O)O)c1ccc(C(F)(F)F)cc1
[1]
  max activation: 2

## O=C(C[C@H](c1ccccc1)C(C(=O)O)C(=O)O)c1ccc(C(F)(F)F)cc1
[1]
  max activation: 5.5

## O=C(O)/C=C(/CCc1ccc(Cl)cc1)c1ccccc1
[2]
  Activity: inactive
[3]
  Activity: inactive
[4]
  Activity: inactive
[5]
  Activity: inactive
[6]
  Activity: inactive
[7]
  Activity: inactive
[8]
  Activity: inactive
[9]
  Activity: 74%
[10]
  Activity: inactive
[11]
  Activity: 84%
[12]
  Activity: inactive
[13]
  Activity: inactive

## O=C(CC(c1ccc2ccccc2c1)C(C(=O)O)C(=O)O)c1ccc(I)cc1 (racemic)
[14]
  Activity: 18.9 µM
[1]
  max activation: 3.6
[15]
  EC50: 13 µM
[16]
  ΔTm: 2.4 °C

## O=C(CC(c1ccccc1)C(C(=O)O)C(=O)O)c1ccc(C(F)(F)F)cc1 (racemic)
[17]
  Activity: inactive
[14]
  Activity: 67.6 µM
[1]
  max activation: 5.5
[2]
  Activity: inactive
[3]
  Activity: inactive
[4]
  Activity: inactive
[15]
  EC50: 85.8 µM
L6
  Drug uptake: Not Active
[18]
  Activity: 140%
[19]
  Activity: inactive
[5]
  Activity: inactive
[6]
  Activity: inactive
[7]
  Activity: 82%
[8]
  Activity: inactive
[9]
  Activity: 80%
[16]
  ΔTm: 3.9 °C
[10]
  Activity: inactive
[11]
  Activity: 46%
[12]
  Activity: inactive
[20]
  Activity: inactive
[13]
  Activity: inactive

## O=C(CC(c1ccccc1)C(C(=O)O)C(=O)O)c1ccc(I)cc1 (racemic)
[14]
  Activity: 30.9 µM
[1]
  max activation: 4
[15]
  EC50: 60 µM
[16]
  ΔTm: 5.2 °C

## O=C(CC(c1ccccc1)C(C(=O)O)C(=O)O)c1ccc2c(c1)[nH]c1ccccc12 (racemic)
[14]
  Activity: 18.2 µM
[1]
  max activation: 3.6
[15]
  EC50: 30.2 µM
[16]
  ΔTm: 4.9 °C

## CCc1ccc(C(=O)CC(CC(=O)O)c2ccccc2)cc1 (racemic)
[1]
  max activation: 2

## CCc1ccc(C(=O)CC(c2ccc(Cl)cc2)C(C(=O)O)C(=O)O)cc1 (racemic)
[1]
  max activation: 3

## CCc1ccc(C(=O)CC(c2ccccc2)C(C(=O)O)C(=O)O)cc1 (racemic)
[1]
  max activation: 5

## COc1ccc2cc(C(=O)CC(c3ccccc3)C(C(=O)O)C(=O)O)ccc2c1 (racemic)
[1]
  max activation: 3.6

## O=C(CC(c1cc(-c2ccccc2)cs1)C(C(=O)O)C(=O)O)c1ccc(C(F)(F)F)cc1 (racemic)
[1]
  max activation: inactive

## O=C(CC(c1ccc(Cl)cc1)C(C(=O)O)C(=O)O)c1ccc(Br)cc1 (racemic)
[1]
  max activation: 3

## O=C(CC(c1ccc(Cl)cc1)C(C(=O)O)C(=O)O)c1ccc(C(F)(F)F)cc1 (racemic)
[1]
  max activation: 3.5

## O=C(CC(c1ccc(Cl)cc1)C(C(=O)O)C(=O)O)c1ccc(Cl)cc1 (racemic)
[1]
  max activation: 2

## O=C(CC(c1ccc(Cl)cc1)C(C(=O)O)C(=O)O)c1ccc(I)cc1 (racemic)
[1]
  max activation: 3.8

## O=C(CC(c1ccc(Cl)cc1)C(C(=O)O)C(=O)O)c1ccc(O)cc1 (racemic)
[1]
  max activation: inactive

## O=C(CC(c1ccc2ccccc2c1)C(C(=O)O)C(=O)O)c1ccc2ccccc2c1 (racemic)
[1]
  max activation: 4.8

## O=C(CC(c1ccccc1)C(C(=O)O)C(=O)O)c1c[nH]c2ccccc12 (racemic)
[1]
  max activation: 3

## O=C(CC(c1ccccc1)C(C(=O)O)C(=O)O)c1ccc(Br)cc1 (racemic)
[1]
  max activation: 3.7

## O=C(CC(c1ccccc1)C(C(=O)O)C(=O)O)c1ccc(Cl)cc1 (racemic)
[17]
  Activity: inactive
[1]
  max activation: 4
[2]
  Activity: inactive
[3]
  Activity: inactive
[4]
  Activity: inactive
[18]
  Activity: 160%
[19]
  Activity: inactive
[5]
  Activity: inactive
[6]
  Activity: inactive
[7]
  Activity: 84%
[8]
  Activity: inactive
[9]
  Activity: inactive
[10]
  Activity: inactive
[11]
  Activity: 47%
[12]
  Activity: inactive
[20]
  Activity: inactive
[13]
  Activity: inactive

## O=C(CC(c1ccccc1)C(C(=O)O)C(=O)O)c1ccc(Oc2ccccc2)cc1 (racemic)
[1]
  max activation: 7

## O=C(CC(c1ccccc1)C(C(=O)O)C(=O)O)c1ccc2c(ccc3ccccc32)c1 (racemic)
[1]
  max activation: 3.7

## O=C(CC(c1ccccc1)C(C(=O)O)C(=O)O)c1ccc2ccccc2c1 (racemic)
[1]
  max activation: 4

## O=C(CC(c1ccccc1)C(C(=O)O)C(=O)O)c1cccc(Cl)c1 (racemic)
[1]
  max activation: 2.6

## O=C(O)CC(CC(=O)c1ccc(Br)cc1)c1ccccc1 (racemic)
[1]
  max activation: 2

## O=C(O)CC(CC(=O)c1ccc(C(F)(F)F)cc1)c1ccc(Cl)cc1 (racemic)
[1]
  max activation: inactive

## O=C(O)CC(CC(=O)c1ccc(C(F)(F)F)cc1)c1ccccc1 (racemic)
[1]
  max activation: 4

## O=C(O)CC(CC(=O)c1ccc(Cl)cc1)c1ccc(Cl)cc1 (racemic)
[1]
  max activation: inactive

## O=C(O)CC(CC(=O)c1ccc(Cl)cc1)c1ccccc1 (racemic)
[1]
  max activation: 3

## O=C(O)CC(CC(=O)c1ccc(I)cc1)c1ccc(Cl)cc1 (racemic)
[1]
  max activation: 2.5

## O=C(O)CC(CC(=O)c1ccc(I)cc1)c1ccccc1 (racemic)
[1]
  max activation: 4

## O=C(O)CC(CC(=O)c1ccc(Oc2ccccc2)cc1)c1ccccc1 (racemic)
[1]
  max activation: 2.8

## O=C(O)CC(CC(=O)c1ccc2c(ccc3ccccc32)c1)c1ccccc1 (racemic)
[1]
  max activation: 1.5

## O=C(O)CC(CC(=O)c1ccc2cc(O)ccc2c1)c1ccccc1 (racemic)
[1]
  max activation: 3

## O=C(O)CC(CC(=O)c1ccc2ccccc2c1)c1ccc2ccccc2c1 (racemic)
[1]
  max activation: 3.4

## O=C(O)CC(CC(=O)c1ccc2ccccc2c1)c1ccccc1 (racemic)
[1]
  max activation: 2.5

## O=C(O)CC(CC(=O)c1cccc(Cl)c1)c1ccccc1 (racemic)
[1]
  max activation: 2.5

## H-REPRILSEEEQEMFRDFDYIADWC-OH
[21]
  Kd: 0.043 µM
[14]
  Activity: 3.1 µM
[1]
  max activation: 3.4
[15]
  EC50: 14.2 µM
[16]
  ΔTm: 7.3 °C
